Values after ≈ are worked out from the molar mass of the structure shown.
Columns and labels:
[1] = molecular target: T1, Bromodomain-containing protein 3 (Homo sapiens, UniProt Q15059); assay: Inhibition of His6-tagged BRD3 expressed in Escherichia coli assessed as inhibition of binding to SGRG-K(Ac)-GG-K(Ac)-GLG-K(Ac)-GGA-K(Ac)-RHGSGSK-biotin after 1 hr by TR-FRET assay
Target sequence in this assay (Q15059 whole entry): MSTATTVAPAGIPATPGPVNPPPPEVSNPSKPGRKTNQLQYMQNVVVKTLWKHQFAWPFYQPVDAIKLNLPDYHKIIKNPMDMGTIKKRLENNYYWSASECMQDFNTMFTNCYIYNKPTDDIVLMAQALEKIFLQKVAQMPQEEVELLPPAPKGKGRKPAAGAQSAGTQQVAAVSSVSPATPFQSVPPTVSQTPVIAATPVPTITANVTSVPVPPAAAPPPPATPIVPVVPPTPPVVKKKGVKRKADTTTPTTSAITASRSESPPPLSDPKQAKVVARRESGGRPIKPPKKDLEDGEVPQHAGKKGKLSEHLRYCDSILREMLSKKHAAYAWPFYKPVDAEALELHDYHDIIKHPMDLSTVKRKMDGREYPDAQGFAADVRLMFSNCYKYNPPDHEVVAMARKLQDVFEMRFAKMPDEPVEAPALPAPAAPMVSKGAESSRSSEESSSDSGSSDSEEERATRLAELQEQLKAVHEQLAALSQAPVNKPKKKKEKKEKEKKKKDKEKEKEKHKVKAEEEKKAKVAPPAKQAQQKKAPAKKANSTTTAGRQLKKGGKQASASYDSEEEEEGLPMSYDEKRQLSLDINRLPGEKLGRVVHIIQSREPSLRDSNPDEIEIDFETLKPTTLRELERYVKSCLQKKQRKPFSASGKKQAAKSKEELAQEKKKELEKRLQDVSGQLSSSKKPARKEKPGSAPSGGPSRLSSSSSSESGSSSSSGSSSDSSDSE

[2] = molecular target: Bromodomain-containing protein 4 (Homo sapiens, UniProt O60885); assay: Inhibition of His6-tagged BRD4-BD12 expressed in Escherichia coli assessed as inhibition of binding to SGRG-K(Ac)-GG-K(Ac)-GLG-K(Ac)-GGA-K(Ac)-RHGSGSK-biotin after 1 hr by TR-FRET assay
[3] = molecular target: T2, Bromodomain-containing protein 2 (Homo sapiens, UniProt P25440); assay: Inhibition of His6FLAG-tagged BRD2-BD12 expressed in Escherichia coli assessed as change in melting temperature at 100 uM by thermal shift assay
In short: (§1)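 Thermal melt: protein heated with or without 100 μM compound, at least duplicate; Sypro orange at 1:1000 in PBS with 10% glycerol; ramp 1 °C/min, fluorescence read every 0.5 °C; ΔTm reported.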
Target sequence in this assay (P25440 whole entry, looked up): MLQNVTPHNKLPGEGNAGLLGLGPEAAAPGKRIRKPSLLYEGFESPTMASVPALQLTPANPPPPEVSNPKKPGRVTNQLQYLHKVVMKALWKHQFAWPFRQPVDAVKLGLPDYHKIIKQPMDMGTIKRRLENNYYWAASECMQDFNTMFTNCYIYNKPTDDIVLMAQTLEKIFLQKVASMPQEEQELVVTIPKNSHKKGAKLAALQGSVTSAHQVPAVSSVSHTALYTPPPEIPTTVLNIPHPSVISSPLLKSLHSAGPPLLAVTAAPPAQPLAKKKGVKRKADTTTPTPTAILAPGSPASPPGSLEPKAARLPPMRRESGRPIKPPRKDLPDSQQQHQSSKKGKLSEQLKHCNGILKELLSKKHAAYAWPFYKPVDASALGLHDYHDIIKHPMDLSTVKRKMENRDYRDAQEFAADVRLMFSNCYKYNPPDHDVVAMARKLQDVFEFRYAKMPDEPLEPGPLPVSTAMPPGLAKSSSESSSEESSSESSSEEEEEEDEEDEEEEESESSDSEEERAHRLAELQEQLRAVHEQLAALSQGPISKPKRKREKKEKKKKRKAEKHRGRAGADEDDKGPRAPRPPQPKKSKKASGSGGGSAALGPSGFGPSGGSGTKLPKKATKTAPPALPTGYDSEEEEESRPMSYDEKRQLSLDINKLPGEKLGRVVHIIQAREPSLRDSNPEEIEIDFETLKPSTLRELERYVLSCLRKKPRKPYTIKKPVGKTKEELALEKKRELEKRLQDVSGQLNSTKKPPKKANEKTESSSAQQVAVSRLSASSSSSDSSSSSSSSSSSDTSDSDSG

[4] = Solubility of the compound at pH 7; type: physicochemical; settings: buffer
[5] = molecular target: T2, Bromodomain-containing protein 2; assay: Binding affinity to His6-tagged BRD2 expressed in Escherichia coli by surface plasmon resonance assay
In short: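 SPR with tandem bromodomain (BRD2-BD12 or BRD4-BD12) amine-coupled to CM5 chip after EDC/NHS activation; protein 0.1−2 mg/mL in NaAc pH 4.5−5.5, >5 kRU immobilized, ethanolamine-blocked. Running buffer 50 mM HEPES pH 7.5, 150 mM NaCl.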

[6] = molecular target: T1, Bromodomain-containing protein 3; assay: Inhibition of His6FLAG-tagged BRD3-BD12 expressed in Escherichia coli assessed as change in melting temperature at 100 uM by thermal shift assay; in short: as §1
Target sequence in this assay (Q15059 2-726 limits assumed): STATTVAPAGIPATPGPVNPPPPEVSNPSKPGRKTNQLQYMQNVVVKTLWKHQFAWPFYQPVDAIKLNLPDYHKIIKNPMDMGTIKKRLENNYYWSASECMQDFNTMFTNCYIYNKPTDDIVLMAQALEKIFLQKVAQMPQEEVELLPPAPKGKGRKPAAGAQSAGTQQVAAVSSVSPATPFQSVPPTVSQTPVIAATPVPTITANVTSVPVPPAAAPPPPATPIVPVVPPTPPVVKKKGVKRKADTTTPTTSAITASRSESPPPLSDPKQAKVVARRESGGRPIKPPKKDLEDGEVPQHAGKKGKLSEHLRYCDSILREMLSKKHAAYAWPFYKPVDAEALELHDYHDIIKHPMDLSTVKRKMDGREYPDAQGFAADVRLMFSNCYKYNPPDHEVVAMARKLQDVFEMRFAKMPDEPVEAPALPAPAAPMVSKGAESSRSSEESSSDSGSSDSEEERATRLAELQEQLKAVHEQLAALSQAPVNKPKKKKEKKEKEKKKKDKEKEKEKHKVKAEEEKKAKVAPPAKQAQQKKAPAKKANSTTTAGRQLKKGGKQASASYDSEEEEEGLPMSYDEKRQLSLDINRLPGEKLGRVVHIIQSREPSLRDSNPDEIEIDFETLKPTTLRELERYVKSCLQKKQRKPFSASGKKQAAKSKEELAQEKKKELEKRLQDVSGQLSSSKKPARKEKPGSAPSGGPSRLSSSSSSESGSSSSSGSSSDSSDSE

[7] = molecular target: T3, E3 ubiquitin-protein ligase TRIM33 (Homo sapiens) (UniProt Q9UPN9); assay: Inhibition of His6FLAG-tagged TRIM33 isoform B expressed in Escherichia coli assessed as change in melting temperature at 100 uM by thermal shift assay; in short: as §1
T3 sequence (whole entry): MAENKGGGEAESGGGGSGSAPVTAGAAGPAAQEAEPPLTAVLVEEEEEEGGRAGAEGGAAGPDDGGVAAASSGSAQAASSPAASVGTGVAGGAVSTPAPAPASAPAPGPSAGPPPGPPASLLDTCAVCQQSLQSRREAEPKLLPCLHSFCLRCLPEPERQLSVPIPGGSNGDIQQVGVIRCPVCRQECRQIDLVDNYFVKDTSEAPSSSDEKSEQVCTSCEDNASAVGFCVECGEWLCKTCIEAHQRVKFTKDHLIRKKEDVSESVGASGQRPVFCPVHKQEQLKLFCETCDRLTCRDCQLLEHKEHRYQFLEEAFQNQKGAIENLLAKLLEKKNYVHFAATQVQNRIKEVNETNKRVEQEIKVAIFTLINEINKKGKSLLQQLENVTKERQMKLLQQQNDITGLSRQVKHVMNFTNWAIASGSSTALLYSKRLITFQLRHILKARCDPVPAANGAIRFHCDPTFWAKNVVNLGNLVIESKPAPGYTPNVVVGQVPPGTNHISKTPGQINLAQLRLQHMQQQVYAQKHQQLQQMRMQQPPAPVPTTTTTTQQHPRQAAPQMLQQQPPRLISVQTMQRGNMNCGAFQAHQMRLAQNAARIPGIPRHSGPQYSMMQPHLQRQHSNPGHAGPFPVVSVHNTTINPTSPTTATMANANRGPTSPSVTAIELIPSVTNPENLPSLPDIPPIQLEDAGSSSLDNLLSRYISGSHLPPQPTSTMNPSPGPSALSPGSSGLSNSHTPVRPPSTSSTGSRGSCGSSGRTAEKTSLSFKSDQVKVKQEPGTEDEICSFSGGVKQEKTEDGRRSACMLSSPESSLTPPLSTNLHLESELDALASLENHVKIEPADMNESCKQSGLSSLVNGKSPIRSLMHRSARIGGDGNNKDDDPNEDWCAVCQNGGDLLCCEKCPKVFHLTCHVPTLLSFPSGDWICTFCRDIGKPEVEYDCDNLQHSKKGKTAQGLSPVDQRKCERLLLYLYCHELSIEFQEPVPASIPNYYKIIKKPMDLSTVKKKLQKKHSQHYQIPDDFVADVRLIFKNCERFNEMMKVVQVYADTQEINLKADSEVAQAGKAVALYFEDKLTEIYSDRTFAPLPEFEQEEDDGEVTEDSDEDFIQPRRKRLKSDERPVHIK

[8] = molecular target: T4, Bromodomain-containing protein 1 (Homo sapiens) (UniProt O95696); assay: Inhibition of His6FLAG-tagged BRD1 expressed in Escherichia coli assessed as change in melting temperature at 100 uM by thermal shift assay; in short: as §1
T4 sequence (whole entry): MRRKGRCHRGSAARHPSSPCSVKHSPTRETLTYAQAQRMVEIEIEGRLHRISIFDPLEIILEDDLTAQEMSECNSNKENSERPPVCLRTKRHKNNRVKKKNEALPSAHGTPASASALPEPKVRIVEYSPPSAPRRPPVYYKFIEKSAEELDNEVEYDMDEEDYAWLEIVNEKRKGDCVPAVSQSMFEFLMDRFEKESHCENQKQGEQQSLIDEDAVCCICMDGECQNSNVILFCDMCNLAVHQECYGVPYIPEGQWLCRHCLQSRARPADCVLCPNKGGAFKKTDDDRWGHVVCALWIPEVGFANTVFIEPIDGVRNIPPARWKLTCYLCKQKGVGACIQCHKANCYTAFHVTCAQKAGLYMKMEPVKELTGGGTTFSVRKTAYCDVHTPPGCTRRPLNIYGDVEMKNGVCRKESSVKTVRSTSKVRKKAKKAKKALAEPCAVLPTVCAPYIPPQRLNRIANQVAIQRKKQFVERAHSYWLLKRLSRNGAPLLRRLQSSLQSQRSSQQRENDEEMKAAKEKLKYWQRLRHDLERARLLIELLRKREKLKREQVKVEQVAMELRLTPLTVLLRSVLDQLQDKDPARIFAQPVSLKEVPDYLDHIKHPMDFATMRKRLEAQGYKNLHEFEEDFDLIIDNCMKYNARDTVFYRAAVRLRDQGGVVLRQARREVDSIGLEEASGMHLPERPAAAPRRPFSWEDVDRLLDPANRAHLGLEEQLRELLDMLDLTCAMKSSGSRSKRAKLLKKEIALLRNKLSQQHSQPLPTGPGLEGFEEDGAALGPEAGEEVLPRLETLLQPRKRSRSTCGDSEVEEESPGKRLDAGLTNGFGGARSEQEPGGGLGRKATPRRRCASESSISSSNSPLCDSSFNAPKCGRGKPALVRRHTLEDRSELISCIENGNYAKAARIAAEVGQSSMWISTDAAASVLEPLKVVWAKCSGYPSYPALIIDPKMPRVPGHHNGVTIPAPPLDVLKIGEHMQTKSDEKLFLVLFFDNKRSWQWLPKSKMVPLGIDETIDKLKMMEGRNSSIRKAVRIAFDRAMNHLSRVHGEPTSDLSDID

[9] = system: Blood; assay: Antiinflammatory activity in human whole blood assessed as inhibition of LPS-induced TNFalpha production after 18 to 24 hrs by ELISA; type: functional, tissue-based

IC50 [1] [nM] | IC50 [2] [nM] | ΔTm [3] [°C] | solubility [4] [µg/mL] | Kd [5] [µM] | RUmax [5] [%] | ΔTm [6] [°C] | ΔTm [7] [°C] | ΔTm [8] [°C] | IC50 [9] [µM] | Compound
1100 | 2600 | 2 | 210 (≈ 453 µM) | 3.14 | 34 | 2 | < 1 | < 1 | – | Cc1noc(C)c1-c1ccc(OCCCN2CCOCC2)c(S(=O)(=O)NC2CCCC2)c1
– | – | 2 | < 1 | – | – | 2 | < 1 | < 1 | 5 | Cc1ccc(-c2c(C)noc2C)cc1S(=O)(=O)NC1CCCC1
